In ChEMBL document CHEMBL1134553 (J Med Chem, 2001):

Each molecule was assayed against T1, Sodium-dependent serotonin transporter (Homo sapiens, UniProt P31645) (assay: Inhibition of [3H]-citalopram binding to the serotonin transporter in rhesus (Macaca mulatta) or cynomolgus monkey (Macaca fascicularis) caudate-putamen.). Conditions: not given; call rule not given here.
Assay type: tissue-based, Cercopithecidae
Summary of the method: (§1)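 Caudate-putamen membranes homogenised in ice-cold 50 mM Tris·HCl (pH 7.4), spun at 38000g for 20 min, washed twice. Assay at 4 mg original wet tissue/mL with 1 nM [3H]citalopram in 50 mM Tris·HCl pH 7.4 plus 100 mM NaCl. Incubated 2 h at 0-4 °C, then filtered on polyethyleneimine-soaked GF/B and counted by scintillation. Nonspecific binding defined with 10 µM fluoxetine. IC50 by EBDA; triplicates, 2-3 brains.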

T1 sequence (P31645 whole entry): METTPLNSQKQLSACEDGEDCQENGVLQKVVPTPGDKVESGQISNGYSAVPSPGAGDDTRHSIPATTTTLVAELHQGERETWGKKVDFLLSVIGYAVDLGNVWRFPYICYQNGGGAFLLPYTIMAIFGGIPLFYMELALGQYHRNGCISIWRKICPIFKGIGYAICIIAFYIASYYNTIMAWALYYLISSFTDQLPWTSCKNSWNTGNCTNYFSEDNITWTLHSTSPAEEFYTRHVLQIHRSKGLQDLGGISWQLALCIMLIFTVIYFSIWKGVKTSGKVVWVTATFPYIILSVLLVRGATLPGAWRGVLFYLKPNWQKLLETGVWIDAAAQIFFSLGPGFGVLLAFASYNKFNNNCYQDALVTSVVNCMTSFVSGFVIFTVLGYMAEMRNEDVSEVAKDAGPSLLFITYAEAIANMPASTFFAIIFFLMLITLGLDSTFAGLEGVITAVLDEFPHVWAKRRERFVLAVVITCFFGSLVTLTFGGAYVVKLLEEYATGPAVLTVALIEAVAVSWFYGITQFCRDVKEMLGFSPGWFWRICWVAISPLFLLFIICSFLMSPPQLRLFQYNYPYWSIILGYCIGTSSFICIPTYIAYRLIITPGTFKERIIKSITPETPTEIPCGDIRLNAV

| Structure (SMILES) | IC50 |
| --- | --- |
| COC(=O)[C@@H]1C2CC[C@H](C[C@@H]1c1ccccc1)N2C.Cl | Not Active |

Each molecule was assayed against T1, Sodium-dependent serotonin transporter (assay: Inhibition of [3H]citalopram binding to the serotonin transporter in rhesus (Macaca mulatta) or cynomolgus monkey (Macaca fascicularis) caudate-putamen.). Conditions: target entry is the homologue from another species.
Assay type: tissue-based, Cercopithecidae
Summary of the method: as §1

| Structure (SMILES) | IC50 |
| --- | --- |
| COC(=O)[C@H]1C2C(=O)CC(C[C@H]1c1ccc(Cl)c(Cl)c1)N2C (some centres not stated) | 7040 nM |
| COC(=O)C1=C(c2ccc(F)cc2)CC2C[C@@H](O)C1N2C (some centres not stated) | > 10000 nM |
| COC(=O)C1C(OC(c2ccc(F)cc2)c2ccc(F)cc2)CC2C[C@@H](O)C1N2C (some centres not stated) | 9560 nM |
| COC(=O)C1=C(c2ccc3ccccc3c2)CC2[C@@H](O)CC1N2C (some centres not stated) | 260 nM |
| COC(=O)C1=C(c2ccc(F)cc2)CC2[C@@H](O)CC1N2C (some centres not stated) | > 20000 nM |
| COC(=O)C1=C(c2ccc3ccccc3c2)CC2C[C@@H](O)C1N2C (some centres not stated) | 677 nM |
| COC(=O)C1=C(c2ccc(Cl)c(Cl)c2)CC2[C@@H](O)CC1N2C (some centres not stated) | 3320 nM |
| COC(=O)C1=C(c2ccc(Cl)c(Cl)c2)CC2C[C@H](O)[C@H]1N2C | 1590 nM |
| COC(=O)[C@@H]1C(c2ccc(Cl)c(Cl)c2)C[C@H]2C[C@@H](O)C1N2C (some centres not stated) | 1220 nM |
| COC(=O)C1=C(c2ccc(Cl)c(Cl)c2)C[C@H]2C[C@@H](O)C1N2C | 5370 nM |
| COC(=O)C1=C(c2ccc(Cl)c(Cl)c2)CC2C[C@@H](O)C1N2C (some centres not stated) | > 6000 nM |
| COC(=O)C1C(c2ccc(Cl)c(Cl)c2)CC2[C@H](O)CC1N2C (some centres not stated) | 10700 nM |
| COC(=O)C1C(c2ccc(Cl)c(Cl)c2)CC2C[C@H](O)C1N2C (some centres not stated) | 991 nM |
| COC(=O)C1=C(c2ccccc2)CC2CCC1N2C (configuration not stated) | 28600 nM |
| COC(=O)C1=C(c2ccccc2)CC2C[C@@H](O)C1N2C (some centres not stated) | > 10000 nM |
| COC(=O)C1=C(c2ccccc2)CC2[C@@H](O)CC1N2C (some centres not stated) | > 100000 nM |
| COC(=O)C1C(OC(c2ccc(F)cc2)c2ccc(F)cc2)CC2[C@@H](O)CC1N2C (some centres not stated) | 4850 nM |
| COC(=O)C1C(c2ccc(Cl)c(Cl)c2)C[C@H]2C[C@@H](O)C1N2C (some centres not stated) | 15 nM |
| COC(=O)C1C(c2ccc(Cl)c(Cl)c2)CC2[C@@H](O)CC1N2C (stereo in doubt; 14a) [listing 1 of 2 here] | 166 nM |
| COC(=O)C1C(c2ccc3ccccc3c2)CC2[C@@H](O)CC1N2C (stereo in doubt; 14b) [listing 1 of 2 here] | 34.2 nM |

| Structure (SMILES) | IC50 |
| --- | --- |
| COC(=O)C1C(c2ccc(F)cc2)CC2[C@@H](O)CC1N2C (stereo in doubt; 14c) [listing 1 of 2 here] | > 20000 nM |
| COC(=O)C1C(c2ccccc2)CC2[C@@H](O)CC1N2C (stereo in doubt; 14d) [listing 1 of 2 here] | 88000 nM |
| COC(=O)C1C(c2ccc(Cl)c(Cl)c2)CC2C[C@@H](O)C1N2C (stereo in doubt; 15a) [listing 1 of 2 here] | 27.7 nM |
| COC(=O)C1C(c2ccc3ccccc3c2)CC2C[C@@H](O)C1N2C (stereo in doubt; 15b) [listing 1 of 2 here] | 5.57 nM |
| COC(=O)C1C(c2ccc(F)cc2)CC2C[C@@H](O)C1N2C (stereo in doubt; 15c) [listing 1 of 2 here] | > 10000 nM |
| COC(=O)C1C(c2ccccc2)CC2C[C@@H](O)C1N2C (stereo in doubt; 15d) [listing 1 of 2 here] | > 10000 nM |
| COC(=O)[C@H]1[C@@H](c2ccc(F)cc2)C[C@H]2CC[C@H]1N2C (stereo in doubt; 16c) | 1130 nM |
| COC(=O)C1C(c2ccc(Cl)c(Cl)c2)CC2[C@@H](O)CC1N2C (stereo in doubt; 17a) [listing 1 of 2 here] | 1450 nM |
| COC(=O)C1C(c2ccc3ccccc3c2)CC2[C@@H](O)CC1N2C (stereo in doubt; 17b) [listing 1 of 2 here] | 180 nM |
| COC(=O)C1C(c2ccc(F)cc2)CC2[C@@H](O)CC1N2C (stereo in doubt; 17c) [listing 1 of 2 here] | 5820 nM |
| COC(=O)C1C(c2ccccc2)CC2[C@@H](O)CC1N2C (stereo in doubt; 17d) [listing 1 of 2 here] | > 10000 nM |
| COC(=O)C1C(c2ccc(Cl)c(Cl)c2)CC2C[C@@H](O)C1N2C (stereo in doubt; 18a) [listing 1 of 2 here] | 1390 nM |
| COC(=O)C1C(c2ccc3ccccc3c2)CC2C[C@@H](O)C1N2C (stereo in doubt; 18b) [listing 1 of 2 here] | 94 nM |
| COC(=O)C1C(c2ccc(F)cc2)CC2C[C@@H](O)C1N2C (stereo in doubt; 18c) [listing 1 of 2 here] | > 20000 nM |
| COC(=O)C1C(c2ccccc2)CC2C[C@@H](O)C1N2C (stereo in doubt; 18d) [listing 1 of 2 here] | > 100000 nM |
| COC(=O)C1C(c2ccc(Cl)c(Cl)c2)CC2C[C@@H](O)C1N2C (stereo in doubt; 33) | 533 nM |
| COC(=O)C1C(c2ccccc2)CC2[C@@H](O)CC1N2C (stereo in doubt; 34) | > 20000 nM |
| COC(=O)[C@H]1C(c2ccc(Cl)c(Cl)c2)CC2C[C@@H](O)[C@H]1N2C (stereo in doubt; (1R)-15a) [listing 1 of 2 here] | 139 nM |
| COC(=O)[C@H]1C(c2ccc(Cl)c(Cl)c2)CC2C[C@@H](O)[C@H]1N2C (stereo in doubt; (1R)-18a) [listing 1 of 2 here] | 5300 nM |

The molecules below were run against Monoamine transporters; serotonin & dopamine (Homo sapiens) (UniProt P31645+Q01959) (assay: SERT/DAT ratio of the compound). Conditions: not given.
Assay type: protein assay

Chain of Monoamine transporters; serotonin & dopamine (Homo sapiens) (P31645 whole entry, looked up): as the sequence (P31645 whole entry) above
Chain of Monoamine transporters; serotonin & dopamine (Homo sapiens) (Q01959 whole entry, looked up): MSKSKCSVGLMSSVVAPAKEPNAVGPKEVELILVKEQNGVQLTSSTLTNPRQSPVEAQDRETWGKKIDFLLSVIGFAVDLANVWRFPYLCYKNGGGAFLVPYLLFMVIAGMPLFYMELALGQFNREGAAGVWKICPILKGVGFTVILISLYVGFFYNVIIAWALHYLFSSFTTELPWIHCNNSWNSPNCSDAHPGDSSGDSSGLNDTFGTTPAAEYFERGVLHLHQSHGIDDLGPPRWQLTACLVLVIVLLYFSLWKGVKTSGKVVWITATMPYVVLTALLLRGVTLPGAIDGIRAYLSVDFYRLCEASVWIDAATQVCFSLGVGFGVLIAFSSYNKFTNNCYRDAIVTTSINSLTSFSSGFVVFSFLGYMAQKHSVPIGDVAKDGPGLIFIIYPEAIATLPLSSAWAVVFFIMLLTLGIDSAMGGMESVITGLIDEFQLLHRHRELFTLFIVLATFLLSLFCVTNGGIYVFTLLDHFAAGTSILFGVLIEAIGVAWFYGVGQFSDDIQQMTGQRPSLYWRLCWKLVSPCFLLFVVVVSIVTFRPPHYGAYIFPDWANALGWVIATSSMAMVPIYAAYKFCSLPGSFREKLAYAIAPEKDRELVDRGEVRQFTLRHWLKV

| Structure (SMILES) | Ratio |
| --- | --- |
| COC(=O)C1=C(c2ccc(F)cc2)CC2C[C@@H](O)C1N2C (some centres not stated) | 1 |
| COC(=O)C1=C(c2ccc3ccccc3c2)CC2[C@@H](O)CC1N2C (some centres not stated) | 1 |
| COC(=O)C1=C(c2ccc(F)cc2)CC2[C@@H](O)CC1N2C (some centres not stated) | 1 |
| COC(=O)C1=C(c2ccc3ccccc3c2)CC2C[C@@H](O)C1N2C (some centres not stated) | 15 |
| COC(=O)C1=C(c2ccc(Cl)c(Cl)c2)CC2[C@@H](O)CC1N2C (some centres not stated) | 60 |
| COC(=O)C1=C(c2ccc(Cl)c(Cl)c2)CC2C[C@H](O)[C@H]1N2C | 6 |
| COC(=O)[C@@H]1C(c2ccc(Cl)c(Cl)c2)C[C@H]2C[C@@H](O)C1N2C (some centres not stated) | 1610 |
| COC(=O)C1=C(c2ccc(Cl)c(Cl)c2)CC2C[C@@H](O)C1N2C (some centres not stated) | > 300 |
| COC(=O)C1=C(c2ccccc2)CC2CCC1N2C (configuration not stated) | 11 |
| COC(=O)C1=C(c2ccccc2)CC2C[C@@H](O)C1N2C (some centres not stated) | 1 |
| COC(=O)C1=C(c2ccccc2)CC2[C@@H](O)CC1N2C (some centres not stated) | 1 |
| COC(=O)C1C(c2ccc(Cl)c(Cl)c2)C[C@H]2C[C@@H](O)C1N2C (some centres not stated) | 50 |
| COC(=O)C1=C(c2ccc(Cl)c(Cl)c2)CC2CCC1N2C (configuration not stated) | 747 |
| COC(=O)C1=C(c2ccc(F)cc2)CC2CCC1N2C (configuration not stated) | 20 |
| COC(=O)C1=C(c2ccc3ccccc3c2)CC2CCC1N2C (configuration not stated) | 37 |
| COC(=O)C1C(c2ccc(Cl)c(Cl)c2)CC2CCC1N2C (stereo in doubt; 13a) | 2 |
| COC(=O)C1C(c2ccc3ccccc3c2)CC2CCC1N2C (stereo in doubt; 13b) | 5 |
| COC(=O)C1C(c2ccc(Cl)c(Cl)c2)CC2[C@@H](O)CC1N2C (stereo in doubt; 14a) [listing 2 of 2 here] | 55 |
| COC(=O)C1C(c2ccc3ccccc3c2)CC2[C@@H](O)CC1N2C (stereo in doubt; 14b) [listing 2 of 2 here] | 4 |

| Structure (SMILES) | Ratio |
| --- | --- |
| COC(=O)C1C(c2ccc(F)cc2)CC2[C@@H](O)CC1N2C (stereo in doubt; 14c) [listing 2 of 2 here] | > 42 |
| COC(=O)C1C(c2ccccc2)CC2[C@@H](O)CC1N2C (stereo in doubt; 14d) [listing 2 of 2 here] | 14 |
| COC(=O)C1C(c2ccc(Cl)c(Cl)c2)CC2C[C@@H](O)C1N2C (stereo in doubt; 15a) [listing 2 of 2 here] | 20 |
| COC(=O)C1C(c2ccc3ccccc3c2)CC2C[C@@H](O)C1N2C (stereo in doubt; 15b) [listing 2 of 2 here] | 4 |
| COC(=O)C1C(c2ccc(F)cc2)CC2C[C@@H](O)C1N2C (stereo in doubt; 15c) [listing 2 of 2 here] | > 80 |
| COC(=O)C1C(c2ccccc2)CC2C[C@@H](O)C1N2C (stereo in doubt; 15d) [listing 2 of 2 here] | > 43 |
| COC(=O)C1C(c2ccc(Cl)c(Cl)c2)CC2CCC1N2C (stereo in doubt; 16a) | 73 |
| COC(=O)C1C(c2ccc3ccccc3c2)CC2CCC1N2C (stereo in doubt; 16b) | 10 |
| COC(=O)C1C(c2ccc(Cl)c(Cl)c2)CC2[C@@H](O)CC1N2C (stereo in doubt; 17a) [listing 2 of 2 here] | 238 |
| COC(=O)C1C(c2ccc3ccccc3c2)CC2[C@@H](O)CC1N2C (stereo in doubt; 17b) [listing 2 of 2 here] | 6 |
| COC(=O)C1C(c2ccc(F)cc2)CC2[C@@H](O)CC1N2C (stereo in doubt; 17c) [listing 2 of 2 here] | 8 |
| COC(=O)C1C(c2ccccc2)CC2[C@@H](O)CC1N2C (stereo in doubt; 17d) [listing 2 of 2 here] | > 3 |
| COC(=O)C1C(c2ccc(Cl)c(Cl)c2)CC2C[C@@H](O)C1N2C (stereo in doubt; 18a) [listing 2 of 2 here] | 1170 |
| COC(=O)C1C(c2ccc3ccccc3c2)CC2C[C@@H](O)C1N2C (stereo in doubt; 18b) [listing 2 of 2 here] | 34 |
| COC(=O)C1C(c2ccc(F)cc2)CC2C[C@@H](O)C1N2C (stereo in doubt; 18c) [listing 2 of 2 here] | > 120 |
| COC(=O)C1C(c2ccccc2)CC2C[C@@H](O)C1N2C (stereo in doubt; 18d) [listing 2 of 2 here] | > 190 |
| COC(=O)[C@H]1C(c2ccc(Cl)c(Cl)c2)CC2C[C@@H](O)[C@H]1N2C (stereo in doubt; (1R)-15a) [listing 2 of 2 here] | 0.05 |
| COC(=O)[C@H]1C(c2ccc(Cl)c(Cl)c2)CC2C[C@@H](O)[C@H]1N2C (stereo in doubt; (1R)-18a) [listing 2 of 2 here] | 11 |
